Data reported in ChEMBL document CHEMBL1138283, “5'-O-[(N-acyl)sulfamoyl]adenosines as antitubercular agents that inhibit MbtA: an adenylation enzyme required for siderophore biosynthesis of the mycobactins” (J Med Chem, 2007).
Converted amounts (≈) assume the structure as drawn.

Assays:
[1] = target: T1, Salicyl-AMP ligase / salicyl-S-ArCP synthetase (Mycobacterium tuberculosis, UniProt P71716); assay: Inhibition of Mycobacterium tuberculosis recombinant MbtA expressed in Escherichia coli by ATP/PPi exchange assay; conditions: read-out: Ki app
T1 sequence (P71716 whole entry): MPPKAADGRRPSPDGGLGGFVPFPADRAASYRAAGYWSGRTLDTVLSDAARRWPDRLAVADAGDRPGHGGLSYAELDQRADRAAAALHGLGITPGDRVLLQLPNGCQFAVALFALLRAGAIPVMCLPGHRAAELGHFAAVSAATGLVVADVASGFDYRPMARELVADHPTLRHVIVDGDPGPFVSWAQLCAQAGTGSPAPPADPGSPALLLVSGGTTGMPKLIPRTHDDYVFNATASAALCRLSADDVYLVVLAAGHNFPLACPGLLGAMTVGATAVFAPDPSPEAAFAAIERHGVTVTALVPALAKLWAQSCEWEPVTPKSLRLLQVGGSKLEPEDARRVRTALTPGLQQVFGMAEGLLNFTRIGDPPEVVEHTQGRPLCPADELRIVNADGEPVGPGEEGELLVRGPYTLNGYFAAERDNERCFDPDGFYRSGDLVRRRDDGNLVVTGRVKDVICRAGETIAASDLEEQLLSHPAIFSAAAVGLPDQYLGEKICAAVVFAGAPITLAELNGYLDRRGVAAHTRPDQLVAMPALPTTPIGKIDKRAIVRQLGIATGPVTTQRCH
Outline: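 Recombinant MbtA expressed in E. coli, 7 nM, at 37 °C in 75 mM Tris-HCl pH 7.5, 10 mM MgCl2, 2 mM DTT, 250 μM salicylic acid, 10 mM ATP, 1 mM PPi. Reaction started with [32P]PPi, five inhibitor concentrations, in duplicate. Initial rates (≤10% reaction) measured. Quenched with HClO4/PPi/charcoal; charcoal-bound [32P]ATP counted by scintillation. Apparent Ki from Hill or Morrison (tight-binding) fits.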

[2] = test system: Mycobacterium tuberculosis; assay: Antimycobacterial activity against Mycobacterium tuberculosis H37Rv in iron rich GAST medium; format: functional
Outline: (§1)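 Broth microdilution MIC against M. tuberculosis H37Rv in iron-deficient GAST, or GAST supplemented with 200 μM FeCl3 (iron-rich). Compounds added from DMSO stocks; DMSO-only wells as negative control, isoniazid as positive control. Initial density 10^4–10^5 cells/assay, 37 °C, growth read as OD620 at 10–14 days. Run in quadruplicate; reported as MIC99.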

[3] = test system: Mycobacterium tuberculosis; assay: Antimycobacterial activity against Mycobacterium tuberculosis H37Rv in iron deficient GAST medium; format: functional; outline: as §1

Row | Structure (SMILES) | Ki [1] [nM] | MIC99 [2] [µM] | MIC99 [3] [µM]
1 | Nc1ncnc2c1ncn2[C@@H]1O[C@H](COS(=O)(=O)NC(=O)c2ccc[nH]c2=O)[C@@H](O)[C@H]1O | 3700 | > 200 | > 200
2 | Nc1ccc(C(=O)NS(=O)(=O)OC[C@H]2O[C@@H](n3cnc4c(N)ncnc43)[C@H](O)[C@@H]2O)c(O)c1 | 40 | 25 (≈ 12 µg/mL) | 1.56 (≈ 0.751 µg/mL)
3 | Nc1ncnc2c1ncn2[C@@H]1O[C@H](COS(=O)(=O)NC(=O)c2ccc(C(F)(F)F)cc2O)[C@@H](O)[C@H]1O | 4380 | > 200 | > 200
4 | Nc1ncnc2c1ncn2[C@@H]1O[C@H](COS(=O)(=O)NC(=O)c2ccc(Br)cc2O)[C@@H](O)[C@H]1O | 21 | 50 (≈ 27.3 µg/mL) | 6.25 (≈ 3.41 µg/mL)
5 | CC(=O)NS(=O)(=O)OC[C@H]1O[C@@H](n2cnc3c(N)ncnc32)[C@H](O)[C@@H]1O | > 100000 | > 200 | > 200
6 | Nc1ncnc2c1ncn2[C@@H]1O[C@H](CNC(=O)NC(=O)c2ccccc2O)[C@@H](O)[C@H]1O | 1250 | > 200 | 200 (≈ 85.9 µg/mL)
7 | Cc1ccc(C(=O)NS(=O)(=O)OC[C@H]2O[C@@H](n3cnc4c(N)ncnc43)[C@H](O)[C@@H]2O)c(O)c1 | 14 | 25 (≈ 12 µg/mL) | 1.56 (≈ 0.75 µg/mL)
8 | Nc1ncnc2c1ncn2[C@@H]1O[C@H](COS(=O)(=O)NC(=O)c2cccnc2Cl)[C@@H](O)[C@H]1O | 175 | 50 (≈ 24.3 µg/mL) | 12.5 (≈ 6.07 µg/mL)
9 | Nc1ncnc2c1ncn2[C@@H]1O[C@H](COS(=O)(=O)NC(=O)c2ccccc2)[C@@H](O)[C@H]1O | 92 | 50 (≈ 22.5 µg/mL) | 12.5 (≈ 5.63 µg/mL)
10 | Nc1ncnc2c1ncn2[C@@H]1O[C@H](COS(=O)(=O)NC(=O)c2cccc(Cl)c2O)[C@@H](O)[C@H]1O | 61 | > 200 | 50 (≈ 25 µg/mL)
11 | Nc1ncnc2c1ncn2[C@@H]1O[C@H](COS(=O)(=O)NC(=O)c2ccccc2[N+](=O)[O-])[C@@H](O)[C@H]1O | 7320 | > 200 | > 200
12 | Nc1ncnc2c1ncn2[C@@H]1O[C@H](COS(=O)(=O)NC(=O)c2ccccc2Cl)[C@@H](O)[C@H]1O | 18100 | > 200 | > 200
13 | Nc1ncnc2c1ncn2[C@@H]1O[C@H](COS(=O)(=O)NC(=O)C2CCCCC2)[C@@H](O)[C@H]1O | 17300 | > 200 | > 200
14 | Nc1ncnc2c1ncn2[C@@H]1O[C@H](COS(=O)(=O)NC(=O)Cc2ccccc2)[C@@H](O)[C@H]1O | > 100000 | > 200 | > 200
15 | Nc1ncnc2c1ncn2[C@@H]1O[C@H](COS(=O)(=O)NC(=O)c2cccnc2F)[C@@H](O)[C@H]1O | 2900 | > 200 | > 200
16 | Nc1ncnc2c1ncn2[C@@H]1O[C@H](COS(=O)(=O)NC(=O)c2ccc(Cl)cc2O)[C@@H](O)[C@H]1O | 12 | 50 (≈ 25 µg/mL) | 12.5 (≈ 6.26 µg/mL)
17 | Nc1ccccc1C(=O)NS(=O)(=O)OC[C@H]1O[C@@H](n2cnc3c(N)ncnc32)[C@H](O)[C@@H]1O | 770 | > 200 | > 200
18 | Nc1ncnc2c1ncn2[C@@H]1O[C@H](COS(=O)(=O)NC(=O)c2c(O)cccc2F)[C@@H](O)[C@H]1O | 7.3 | 3.13 (≈ 1.52 µg/mL) | 0.78 (≈ 0.378 µg/mL)
19 | Nc1ncnc2c1ncn2[C@@H]1O[C@H](COS(=O)(=O)NC(=O)c2ccccc2F)[C@@H](O)[C@H]1O | 38 | 50 (≈ 23.4 µg/mL) | 12.5 (≈ 5.86 µg/mL)
20 | Nc1ncnc2c1ncn2[C@@H]1O[C@H](COS(=O)(=O)NC(=O)N2CCOCC2)[C@@H](O)[C@H]1O | > 100000 | > 200 | > 200
21 | [N-]=[N+]=Nc1c(F)c(F)c(C(=O)NS(=O)(=O)OC[C@H]2O[C@@H](n3cnc4c(N)ncnc43)[C@H](O)[C@@H]2O)c(F)c1F | > 100000 | > 200 | > 200
22 | COC(=O)NS(=O)(=O)OC[C@H]1O[C@@H](n2cnc3c(N)ncnc32)[C@H](O)[C@@H]1O | 2500 | > 200 | > 200
23 | Nc1ncnc2c1ncn2[C@@H]1O[C@H](CNC(=O)c2coc3ccccc3c2=O)[C@@H](O)[C@H]1O | > 100000 | 50 (≈ 21.9 µg/mL) | 12.5 (≈ 5.48 µg/mL)
24 | Nc1ncnc2c1ncn2[C@@H]1O[C@H](COS(=O)(=O)NC(=O)c2ccc(O)c(O)c2)[C@@H](O)[C@H]1O | > 100000 | > 200 | > 200
25 | Nc1ncnc2c1ncn2[C@@H]1O[C@H](COS(=O)(=O)NC(=O)c2ccc(F)cc2O)[C@@H](O)[C@H]1O | 12 | 0.39 (≈ 0.189 µg/mL) | 0.098 (≈ 0.0475 µg/mL)
26 | Nc1ncnc2c1ncn2[C@@H]1O[C@H](COS(=O)(=O)NC(=O)[C@@H](N)Cc2ccccc2)[C@@H](O)[C@H]1O [PHESA] | 36500 | > 200 | > 200
27 | Nc1ncnc2c1ncn2[C@@H]1O[C@H](COS(=O)(=O)NC(=O)C2CCCC2)[C@@H](O)[C@H]1O | 49800 | > 200 | > 200
28 | Nc1ncnc2c1ncn2[C@@H]1O[C@H](COS(=O)(=O)NC(=O)c2cccc(O)c2O)[C@@H](O)[C@H]1O | 137 | > 200 | > 200
29 | Nc1ncnc2c1ncn2[C@@H]1O[C@H](CNS(=O)(=O)NC(=O)c2ccccc2O)[C@@H](O)[C@H]1O |  | 0.39 (≈ 0.182 µg/mL) | 
30 | Nc1ncnc2c1ncn2[C@@H]1O[C@H](COS(=O)(=O)NC(=O)c2cc(Cl)ccc2O)[C@@H](O)[C@H]1O | 20 | 50 (≈ 25 µg/mL) | 12.5 (≈ 6.26 µg/mL)
